In ChEMBL document CHEMBL3822428, “Design, Synthesis, and Biological Evaluation of Potential Prodrugs Related to the Experimental Anticancer Agent Indotecan (LMP400)” (J Med Chem, 2016):
Activity calls are given as the source filed them. The rule behind the calls is not given here.

Assays:
[1] = target: T1, DNA topoisomerase 1 (Homo sapiens) (UniProt P11387); assay: Inhibition of human recombinant Top1 expressed in baculovirus using [32P]-3-end labeled 117 bp DNA oligonucleotide as substrate assessed as enzyme mediated DNA cleavage after 20 mins by SDS-PAGE analysis relative to camptothecin; design: concentration or dose not given beside the values
T1 sequence (whole entry): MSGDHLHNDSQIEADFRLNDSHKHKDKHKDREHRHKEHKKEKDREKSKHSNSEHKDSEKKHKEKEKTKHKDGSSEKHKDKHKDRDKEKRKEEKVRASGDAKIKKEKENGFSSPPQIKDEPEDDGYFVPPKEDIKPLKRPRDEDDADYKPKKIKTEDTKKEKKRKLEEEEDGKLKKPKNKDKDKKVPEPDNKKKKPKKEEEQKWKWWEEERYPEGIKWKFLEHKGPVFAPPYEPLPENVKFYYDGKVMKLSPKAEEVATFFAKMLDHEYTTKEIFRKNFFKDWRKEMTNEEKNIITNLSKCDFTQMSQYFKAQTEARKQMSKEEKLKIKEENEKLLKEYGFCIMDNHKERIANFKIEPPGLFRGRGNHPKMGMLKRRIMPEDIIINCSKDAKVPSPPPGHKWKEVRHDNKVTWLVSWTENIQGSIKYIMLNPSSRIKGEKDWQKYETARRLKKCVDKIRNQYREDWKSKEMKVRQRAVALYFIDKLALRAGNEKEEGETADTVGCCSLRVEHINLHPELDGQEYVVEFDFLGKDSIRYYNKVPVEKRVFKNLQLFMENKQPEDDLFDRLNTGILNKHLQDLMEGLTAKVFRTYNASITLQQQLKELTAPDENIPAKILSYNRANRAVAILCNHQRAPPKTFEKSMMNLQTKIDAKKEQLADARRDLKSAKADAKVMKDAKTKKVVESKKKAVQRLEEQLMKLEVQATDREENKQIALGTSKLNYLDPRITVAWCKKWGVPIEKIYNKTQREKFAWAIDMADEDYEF
In short: (§1)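 Baculovirus-purified human recombinant Top1 with ~2 nM 117-bp oligonucleotide, 3'-end labeled by Klenow fill-in with [α-32P]dGTP. Stopped with 0.5% SDS and formamide dye; 20% denaturing PAGE, phosphoimager.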

[2] = Antiproliferative activity in human SF539 cells assessed as cell growth inhibition after 48 hrs by SRB assay; type: functional; conditions: SF-539, 48 h
In short: (§2)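 NCI-60 screen: cells exposed to compound at 100, 10, 1, 0.1 and 0.01 μM for 48 h, then sulforhodamine B staining. Optical density ratio to control plotted as percent growth versus log10 concentration; GI50 interpolated between points above and below 50% growth.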

[3] = Antiproliferative activity in human UACC62 cells assessed as cell growth inhibition after 48 hrs by SRB assay; type: functional; conditions: UACC-62, 48 h; in short: as §2
[4] = Antiproliferative activity in human […] cells assessed as cell growth inhibition after 48 hrs by SRB assay; type: functional; in short: as §2
MCF7 = assay: Antiproliferative activity in human MCF7 cells assessed as cell growth inhibition after 48 hrs by SRB assay; type: functional; conditions: MCF7, 48 h; in short: as §2
[5] = Antiproliferative activity in human HOP62 cells assessed as cell growth inhibition after 48 hrs by SRB assay; type: functional; conditions: HOP-62, 48 h; in short: as §2
[6] = Antiproliferative activity in human HCT116 cells assessed as cell growth inhibition after 48 hrs by SRB assay; type: functional; conditions: HCT-116, 48 h; in short: as §2
SN12C = assay: Antiproliferative activity in human SN12C cells assessed as cell growth inhibition after 48 hrs by SRB assay; type: functional; in short: as §2
[7] = Antiproliferative activity in human DU145 cells assessed as cell growth inhibition after 48 hrs by SRB assay; type: functional; conditions: DU-145, 48 h; in short: as §2
[8] = target: T1, DNA topoisomerase 1 (Homo sapiens); assay: Inhibition of human recombinant Top1 expressed in baculovirus using [32P]-3-end labeled 117 bp DNA oligonucleotide as substrate assessed as enzyme mediated DNA cleavage at 0.1 to 100 uM after 20 mins by SDS-PAGE analysis relative to camptothecin; design: scale not given: the % may be the effect or the level left; in short: as §1
Plasma [9] = assay: Drug metabolism in rat plasma assessed as compound 9 formation at 5 uM after 15 mins by LC-MS/MS analysis; type: ADME, cell-free; conditions: 0.25 h
In short: (§3)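 Rat plasma at 37 °C with compound at 5 μM, duplicate runs alongside enalapril and warfarin controls. Aliquots taken at 0, 1, 3, 5 and 15 min into three volumes ice-cold methanol with propranolol internal standard, held ≥10 min at -20 °C, centrifuged. Parent quantified by LC-MS/MS in positive ion mode, expressed as % of time-zero concentration.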

[10] = Half life in rat plasma at 5 uM by LC-MS/MS analysis; type: ADME, cell-free; in short: as §3
[11] = Drug uptake in RPMI1640 medium treated with2-Methoxy-6-(3-morpholinopropyl)-5,12-dioxo-6,12-dihydro-5H-[1,3]dioxolo[4,5:5,6]indeno[1,2-c]isoquinolin-3-yl Methyl Succinate by at 10 uM after 99 hrs by LC-MS analysis; type: physicochemical
In short: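 Compound (10 μM) incubated in cell-free RPMI 1640 medium at 37 °C for 99 h. Aliquot filtered and analysed by LC-MS, diode-array detection at 280 nm, flow 0.75 mL/min, for conversion to parent phenol.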

Plasma [12] = assay: Drug uptake in rat plasma treated with of 2-Methoxy-6-(3-morpholinopropyl)-5,12-dioxo-6,12-dihydro 5H-[1,3]dioxolo[4,5:5,6]indeno[1,2-c]isoquinolin-3-yl Acetate after 15 mins by LC-MS/MS analysis; type: ADME, cell-free; conditions: 0.25 h; in short: as §3

`COc1cc2c3c(n(CCCN4CCOCC4)c(=O)c2cc1OC)-c1cc2c(cc1C3=O)OCO2` [INDOTECAN] showed an Activity [1] of 100%, a GI50 [2] of 40 nM and a GI50 [3] of 30 nM. It also gave a GI50 [4] of 74100 nM and a GI50 (MCF7) of 374 nM.
In the case of `COC(=O)CCC(=O)Oc1cc2c(=O)n(CCCN3CCOCC3)c3c(c2cc1OC)C(=O)c1cc2c(cc1-3)OCO2`, the Activity [1] is reported as “inactive”, the GI50 [5] is reported as 16 nM and the GI50 [6] is reported as 20 nM. It also gave a GI50 [2] of less than 10 nM, a GI50 [3] of 18 nM and a GI50 [4] of 37 nM. For the same compound, the GI50 (SN12C) was less than 10 nM, the GI50 [7] was 14 nM and the GI50 (MCF7) was less than 10 nM.
Work on `COc1cc2c(=O)n(CCCN3CCOCC3)c3c(c2cc1OC(=O)N(C)C)C(=O)c1cc2c(cc1-3)OCO2` yielded an Activity [8] of 75%, a GI50 [5] of 1700 nM and a GI50 [6] of 6070 nM. For the same compound, the GI50 [2] was 1860 nM, the GI50 [3] was 4470 nM and the GI50 [4] was 12000 nM. The GI50 (SN12C) was 2400 nM, the GI50 [7] was 1550 nM and the GI50 (MCF7) was 22 nM.
`COc1cc2c3c(n(CCCN4CCOCC4)c(=O)c2cc1OC(=O)c1cccnc1)-c1cc2c(cc1C3=O)OCO2` showed an Activity [1] of 20%, a GI50 [5] of less than 10 nM and a GI50 [6] of less than 10 nM. The GI50 [2] was less than 10 nM, the GI50 [3] was less than 10 nM and the GI50 [4] was 15 nM. The GI50 (SN12C) was less than 10 nM, the GI50 [7] was less than 10 nM and the GI50 (MCF7) was less than 10 nM.
With `COc1cc2c(=O)n(CCCN3CCOCC3)c3c(c2cc1O)C(=O)c1cc2c(cc1-3)OCO2` the Activity [1] was 50% and the GI50 [4] was 871 nM.
Work on `COc1cc2c(=O)n(CCCN3CCOCC3)c3c(c2cc1OC(C)=O)C(=O)c1cc2c(cc1-3)OCO2` yielded an Activity [8] of 50%, a GI50 [5] of 18 nM and a GI50 [6] of 29 nM. The GI50 [2] was less than 10 nM, the GI50 [3] was 18 nM and the GI50 [4] was 138 nM. For the same compound, the GI50 (SN12C) was less than 10 nM, the GI50 [7] was less than 10 nM and the GI50 (MCF7) was less than 10 nM.
`COc1cc2c3c(n(CCCN4CCOCC4)c(=O)c2cc1OC(=O)c1ccccc1)-c1cc2c(cc1C3=O)OCO2` showed an Activity [1] of 20%, a GI50 [5] of 2140 nM and a GI50 [6] of 5890 nM. It also gave a GI50 [2] of 135 nM, a GI50 [3] of 59 nM and a GI50 [4] of 30900 nM. For the same compound, the GI50 (SN12C) was 195 nM, the GI50 [7] was 724 nM and the GI50 (MCF7) was 15 nM.
With `COc1cc2c3c(n(CCCN4CCOCC4)c(=O)c2cc1OC(=O)N(C)C)-c1cc2c(cc1C3=O)OCO2` the Activity [1] was 50%, the GI50 [5] was 32 nM and the GI50 [6] was 26 nM. The GI50 [2] was 21 nM, the GI50 [3] was 17 nM and the GI50 [4] was 105 nM. It also gave a GI50 (SN12C) of 25 nM, a GI50 [7] of 32 nM and a GI50 (MCF7) of less than 10 nM.
`COc1cc2c(=O)n(CCCN3CCOCC3)c3c(c2cc1OC(=O)c1ccccc1)C(=O)c1cc2c(cc1-3)OCO2` gave an Activity [8] of 20%, a GI50 [5] of 79 nM and a GI50 [6] of 850 nM. For the same compound, the GI50 [2] was 37 nM, the GI50 [3] was 96 nM and the GI50 [4] was 4570 nM. For the same compound, the GI50 (SN12C) was 54 nM, the GI50 [7] was 51 nM and the GI50 (MCF7) was 33 nM.
For `COC(=O)CCC(=O)Oc1cc2c3c(n(CCCN4CCOCC4)c(=O)c2cc1OC)-c1cc2c(cc1C3=O)OCO2`, the Activity [1] was 20%, the GI50 [5] was less than 10 nM and the GI50 [6] was 14 nM. It also gave a GI50 [2] of less than 10 nM, a GI50 [3] of less than 10 nM and a GI50 [4] of 66 nM. It also gave a GI50 (SN12C) of less than 10 nM, a GI50 [7] of less than 10 nM and a GI50 (MCF7) of less than 10 nM.
`COc1cc2c3c(n(CCCN4CCOCC4)c(=O)c2cc1OS(=O)(=O)O)-c1cc2c(cc1C3=O)OCO2` showed an Activity [8] of 50%, a GI50 [5] of 389 nM and a GI50 [6] of 389 nM. For the same compound, the GI50 [2] was 263 nM, the GI50 [3] was 263 nM and the GI50 [4] was 1120 nM. The GI50 (SN12C) was 355 nM, the GI50 [7] was 417 nM and the GI50 (MCF7) was 209 nM.
In the case of `COc1cc2c3c(n(CCCN4CCOCC4)c(=O)c2cc1OC(C)=O)-c1cc2c(cc1C3=O)OCO2`, the Activity [1] is reported as “inactive”, the GI50 [5] is reported as less than 10 nM and the GI50 [6] is reported as less than 10 nM. The GI50 [2] was less than 10 nM, the GI50 [3] was less than 10 nM and the GI50 [4] was 269 nM. For the same compound, the GI50 (SN12C) was less than 10 nM, the GI50 [7] was less than 10 nM and the GI50 (MCF7) was less than 10 nM. For the same compound, the Drug metabolism (Plasma [9]) was “metabolite_detected” and the half-life at 5 µM [10] was 54 s.
`COc1cc2c3c(n(CCCN4CCOCC4)c(=O)c2cc1O)-c1cc2c(cc1C3=O)OCO2` gave an Activity [1] of 75%, a GI50 [5] of 10 nM and a GI50 [6] of 20 nM. For the same compound, the GI50 [2] was less than 10 nM, the GI50 [3] was less than 10 nM and the GI50 [4] was 30 nM. It also gave a GI50 (SN12C) of less than 10 nM, a GI50 [7] of less than 10 nM and a GI50 (MCF7) of less than 10 nM. The Drug uptake [11] was “Active” and the Drug uptake (Plasma [12]) was “Active”.
For `COc1cc2c(=O)n(CCCN3CCOCC3)c3c(c2cc1OC(=O)c1cccnc1)C(=O)c1cc2c(cc1-3)OCO2`, the Activity [8] was 75%, the GI50 [5] was 12 nM and the GI50 [6] was 30 nM. It also gave a GI50 [2] of less than 10 nM, a GI50 [3] of 22 nM and a GI50 [4] of 295 nM. For the same compound, the GI50 (SN12C) was less than 10 nM, the GI50 [7] was 13 nM and the GI50 (MCF7) was less than 10 nM.
